Measurements from ChEMBL document CHEMBL3865796, “Novel (2,6-difluorophenyl)(2-(phenylamino)pyrimidin-4-yl)methanones with restricted conformation as potent non-nucleoside reverse transcriptase inhibitors against HIV-1” (Eur J Med Chem, 2016).

What was measured:
[1] = Inhibition of wild type HIV-1 3B reverse transcriptase infected in human MT4 cells assessed as inhibition of viral replication after 5 days by cell titer glo based luciferase reporter gene assay; settings: Human immunodeficiency virus 1, 3B, MT4, 120 h
[2] = Cytotoxicity against human MT4 cells assessed as decrease in cell viability after 5 days by cell titer glo based luciferase reporter gene assay; assay type: toxicity
Method in brief: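 Mock-infected MT-4 cells (pre-treated with RPMI) in complete RPMI (10% FBS, 1% P/S) received 1:3 serial DMSO dilutions of compound, further diluted 200-fold into medium, in a 384-well format. Incubated 5 days at 37 °C in a humidified incubator. Viability was read as CellTiter-Glo luminescence. CC50 is the concentration giving a 50% fall in signal, from a sigmoidal dose-response fit.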

[3] = Selectivity index, ratio of CC50 for human MT4 cells to EC50 for wild type HIV-1 3B reverse transcriptase infected in human MT4 cells; assay type: toxicity, cell-based; settings: read-out: Ratio CC50/EC50
[4] = Inhibition of wild type HIV-1 3B reverse transcriptase infected in human MT4 cells assessed as inhibition of virus-induced cytopathic effect after 5 days incubation by Cell Titer Glo luminescence assay; settings: Human immunodeficiency virus 1, 3B

SMILES | EC50 [1] | CC50 at 120 h [2] | selectivity ratio [3] | EC50 [4]
COc1ccc(C(=O)c2ccnc(Cl)n2)cc1 | > 57 µM | 39.6 µM | < 0.69 | 
N#Cc1ccc(Nc2nccc(C(=O)c3c(F)cc(F)cc3F)n2)cc1 | 0.034 µM | > 57 µM | > 1680 | 
COc1ccc(C(=O)c2nc(Nc3ccc(C#N)cc3)ncc2Br)cc1 | > 57 µM | 2.45 µM | < 0.04 | 
N#Cc1ccc(Nc2nc(C(=O)c3ccc(C#N)cc3)ncc2Br)cc1 | 27.7 µM | > 57 µM | > 2.06 | 
COc1cc(F)c(C(=O)c2ccnc(Cl)n2)c(F)c1 | > 57 µM | > 57 µM | 1 | 
N#Cc1ccc(Nc2nccc(C(=O)c3ccc(C#N)cc3)n2)cc1 | 4.5 µM | > 57 µM | > 12.7 | 
COc1cc(F)c(C(=O)c2nc(Nc3ccc(C#N)cc3)ncc2Br)c(F)c1 | 0.069 µM | 38.7 µM | 561 | 
N#Cc1ccc(C(=O)c2ccnc(Cl)n2)cc1 | > 57 µM | 31.9 µM | < 0.56 | 
N#Cc1ccc(Nc2nccc(C(=O)c3c(F)cc(C#N)cc3F)n2)cc1 | 0.051 µM | > 57 µM | > 1120 | 
N#Cc1ccc(Nc2ccnc(C(O)c3ccc(C#N)cc3)n2)cc1 (stereo not given) | > 57 µM | > 57 µM | 1 | 
N#Cc1ccc(Nc2ncc(Br)c(C(=O)c3ccc(C#N)cc3)n2)cc1 | 7.4 µM | > 57 µM | > 7.7 | 
N#Cc1ccc(Nc2ccnc(C(=O)c3ccc(C#N)cc3)n2)cc1 | 43 µM | > 57 µM | > 1.33 | 
Cc1cc(C#N)cc(C)c1Oc1nc(Nc2ccc(C#N)cc2)nc(N)c1Br [ETRAVIRINE] |  | 5.88 µM |  | 
COc1ccc(C(=O)c2ccnc(Nc3ccc(C#N)cc3)n2)cc1 | 0.814 µM | > 57 µM | > 70 | 0.239 µM
COc1cc(F)c(C(=O)c2ccnc(Nc3ccc(C#N)cc3)n2)c(F)c1 | 0.004 µM | > 57 µM | > 14200 | 
N#Cc1cc(F)c(C(=O)c2ccnc(Cl)n2)c(F)c1 | > 57 µM | 30.5 µM | < 0.54 | 
N#Cc1ccc(C(=O)c2nccc(Cl)n2)cc1 | > 57 µM | 16.5 µM | < 0.29 | 
N#Cc1ccc(Nc2cc(F)c(C(=O)c3ccnc(Nc4ccc(C#N)cc4)n3)c(F)c2)cc1 | 0.31 µM | 51.9 µM | 167 | 
O=C(c1ccnc(Cl)n1)c1c(F)cc(F)cc1F | > 57 µM | 40.1 µM | < 0.7 | 
N#Cc1ccc(Nc2nccc(C(O)c3ccc(C#N)cc3)n2)cc1 (stereo not given) | 3.7 µM | > 57 µM | > 15.4 | 
N#Cc1ccc(Nc2ncc(Br)c(C(=O)c3c(F)cc(O)cc3F)n2)cc1 | > 57 µM | > 57 µM | 1 | 
COc1cc(F)c(C(=O)c2nc(Nc3ccc(C#N)cc3Br)ncc2Br)c(F)c1 | 18.9 µM | > 57 µM | > 3.02 | 
O=C(c1ccnc(Cl)n1)c1c(F)cc(Br)cc1F | > 57 µM | > 57 µM | 1 | 
O=C1Nc2ccc(Cl)cc2[C@@](C#CC2CC2)(C(F)(F)F)O1 [EFAVIRENZ] | 0.001 µM | 20.6 µM |  | 
